Assay results reported in ChEMBL document CHEMBL1649436, “Antiviral activity of MK-4965, a novel nonnucleoside reverse transcriptase inhibitor” (Antimicrob Agents Chemother, 2009).

Key:
[1] = system: Human immunodeficiency virus 1; experiment: Antiviral activity against HIV1 isolate R8 harboring reverse transcriptase K103N and Y181C mutant infected in human MT4 cells assessed as inhibition of viral replication after 72 hrs in presence of 50% human serum; assay type: functional; conditions: Human immunodeficiency virus 1, isolate R8, MT4, 72 h
Method in brief: (§1)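 Multiple-cycle assay: MT-4 cells (2.5 × 10^5) infected with R8-based virus at low MOI, no inhibitor, 24 h at 37°C, 5% CO2; washed, reseeded at 5 × 10^4 cells in RPMI 1640 with 10% FBS or 50% type AB human serum; threefold serial dilutions from 833 nM to 0.32 nM; 72 h; p24 in medium by AlphaScreen; EC95 = lowest concentration giving ≥95% p24 reduction versus untreated.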

[2] = system: Human immunodeficiency virus 1; experiment: Antiviral activity against HIV1 isolate R8 harboring wild type reverse transcriptase infected in human MT4 cells assessed as inhibition of viral replication after 72 hrs in presence of 50% human serum; assay type: functional; conditions: Human immunodeficiency virus 1, isolate R8, MT4, 72 h; method in brief: as §1
[3] = system: Human immunodeficiency virus 1; experiment: Antiviral activity against HIV1 isolate R8 harboring reverse transcriptase K103N mutant infected in human MT4 cells assessed as inhibition of viral replication after 72 hrs in presence of 10% FBS; assay type: functional; conditions: Human immunodeficiency virus 1, isolate R8, MT4, 72 h; method in brief: as §1
[4] = system: Human immunodeficiency virus 1; experiment: Antiviral activity against HIV1 isolate R8 harboring wild type reverse transcriptase infected in human MT4 cells assessed as inhibition of viral replication after 72 hrs in presence of 10% FBS; assay type: functional; conditions: Human immunodeficiency virus 1, isolate R8, MT4, 72 h; method in brief: as §1
Plasma [5] = experiment: Plasma protein binding in HIV1 infected patient; assay type: ADME, cell-free; conditions: human
[6] = system: Human immunodeficiency virus 1; experiment: Antiviral activity against HIV1 isolate R8 harboring reverse transcriptase K103N mutant infected in human MT4 cells assessed as inhibition of viral replication after 72 hrs in presence of 50% human serum; assay type: functional; conditions: Human immunodeficiency virus 1, isolate R8, MT4, 72 h; method in brief: as §1
[7] = system: Human immunodeficiency virus 1; experiment: Antiviral activity against HIV1 isolate R8 harboring reverse transcriptase K103N and Y181C mutant infected in human MT4 cells assessed as inhibition of viral replication after 72 hrs in presence of 10% FBS; assay type: functional; conditions: Human immunodeficiency virus 1, isolate R8, MT4, 72 h; method in brief: as §1
Plasma [8] = experiment: Plasma protein binding in healthy human at 200 mg/kg; assay type: ADME, organism-based; set-up: dose 200 mg/kg; conditions: in vivo
[9] = system: Human immunodeficiency virus 1; experiment: Antiviral activity against HIV1 isolate R8 harboring reverse transcriptase Y181C mutant infected in human MT4 cells assessed as inhibition of viral replication after 72 hrs in presence of 50% human serum; assay type: functional; conditions: Human immunodeficiency virus 1, isolate R8, MT4, 72 h; method in brief: as §1
[10] = system: Human immunodeficiency virus 1; experiment: Antiviral activity against HIV1 isolate R8 harboring reverse transcriptase Y181C mutant infected in human MT4 cells assessed as inhibition of viral replication after 72 hrs in presence of 10% FBS; assay type: functional; conditions: Human immunodeficiency virus 1, isolate R8, MT4, 72 h; method in brief: as §1
[11] = system: Human immunodeficiency virus 1; experiment: Ratio of EC95 for HIV1 isolate R8 harboring reverse transcriptase Y181C mutant in presence of 50% human serum to EC95 for HIV1 isolate R8 harboring wild type reverse transcriptase in presence of 50% human serum; assay type: functional
Method in brief: (§2)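 Ratios of EC95 values from the MT-4 multiple-cycle assay: R8 variants infected 24 h at low MOI, then reseeded in RPMI 1640 with 10% FBS or 50% type AB human serum with threefold dilutions (833–0.32 nM) for 72 h; p24 by AlphaScreen; EC95 = lowest concentration cutting p24 ≥95% versus untreated controls.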

[12] = system: Human immunodeficiency virus 1; experiment: Ratio of EC95 for HIV1 isolate R8 harboring reverse transcriptase K103N mutant in presence of 50% human serum to EC95 for HIV1 isolate R8 harboring wild type reverse transcriptase in presence of 50% human serum; assay type: functional; method in brief: as §2
[13] = system: Human immunodeficiency virus 1; experiment: Antiviral activity against HIV1 isolate R8 harboring reverse transcriptase Y181I mutant relative to drug-sensitive HIV1 CNDO; assay type: functional
[14] = system: Human immunodeficiency virus 1; experiment: Ratio of EC95 for HIV1 isolate R8 harboring reverse transcriptase K103N and Y181C mutant in presence of 50% human serum to EC95 for HIV1 isolate R8 harboring wild type reverse transcriptase in presence of 50% human serum; assay type: functional; method in brief: as §2
[15] = system: Human immunodeficiency virus 1; experiment: Antiviral activity against HIV1 isolate R8 harboring reverse transcriptase K101P mutant relative to drug-sensitive HIV1 CNDO; assay type: functional
[16] = system: Human immunodeficiency virus 1; experiment: Antiviral activity against HIV1 isolate R8 harboring reverse transcriptase F227C mutant relative to drug-sensitive HIV1 CNDO; assay type: functional
[17] = system: Human immunodeficiency virus 1; experiment: Antiviral activity against HIV1 isolate R8 harboring reverse transcriptase L100I and K103N mutant relative to drug-sensitive HIV1 CNDO; assay type: functional
[18] = system: Human immunodeficiency virus 1; experiment: Antiviral activity against HIV1 isolate R8 harboring reverse transcriptase M230L mutant relative to drug-sensitive HIV1 CNDO; assay type: functional
[19] = system: Human immunodeficiency virus 1; experiment: Antiviral activity against HIV1 isolate R8 harboring reverse transcriptase Y181C and K103N mutant relative to drug-sensitive HIV1 CNDO; assay type: functional

O=C1Nc2ccc(Cl)cc2[C@@](C#CC2CC2)(C(F)(F)F)O1 [EFAVIRENZ]
EC95 [1]: 3.39 µM | EC95 [2]: 0.038 µM | EC95 [3]: 0.245 µM | EC95 [4]: 0.0038 µM | Activity (Plasma [5]): > 99.5% | EC95 [6]: 1.73 µM | EC95 [7]: 0.322 µM | Activity (Plasma [8]): > 99.5% | EC95 [9]: 0.089 µM | EC95 [10]: 0.0084 µM

Cc1cc(C#N)cc(C)c1Oc1nc(Nc2ccc(C#N)cc2)nc(N)c1Br [ETRAVIRINE]
EC95 [1]: 0.542 µM | EC95 [2]: 0.038 µM | EC95 [3]: 0.006 µM | EC95 [4]: 0.004 µM | fold change (FC) [11]: 7 | fold change (FC) [12]: 1.1 | Activity (Plasma [5]): > 99.5% | fold change (FC) [13]: > 10 | EC95 [6]: 0.043 µM | EC95 [7]: 0.056 µM | fold change (FC) [14]: 14 | Activity (Plasma [8]): > 99.5% | EC95 [9]: 0.266 µM | fold change (FC) [15]: > 10 | fold change (FC) [16]: > 10 | fold change (FC) [17]: > 10 | fold change (FC) [18]: > 10 | EC95 [10]: 0.026 µM | fold change (FC) [19]: > 10
